Activity calls are given as the source filed them. How the calls were made is not given here.
Each compound was assayed against T1, Toll-like receptor 4 (Mus musculus) (UniProt Q9QUK6) (assay: Agonist activity at TLR4 in C57BL/6J mouse macrophages assessed as stimulation of TNFalpha release at 50 uM after 4 hrs by ELISA).
T1 sequence (whole entry): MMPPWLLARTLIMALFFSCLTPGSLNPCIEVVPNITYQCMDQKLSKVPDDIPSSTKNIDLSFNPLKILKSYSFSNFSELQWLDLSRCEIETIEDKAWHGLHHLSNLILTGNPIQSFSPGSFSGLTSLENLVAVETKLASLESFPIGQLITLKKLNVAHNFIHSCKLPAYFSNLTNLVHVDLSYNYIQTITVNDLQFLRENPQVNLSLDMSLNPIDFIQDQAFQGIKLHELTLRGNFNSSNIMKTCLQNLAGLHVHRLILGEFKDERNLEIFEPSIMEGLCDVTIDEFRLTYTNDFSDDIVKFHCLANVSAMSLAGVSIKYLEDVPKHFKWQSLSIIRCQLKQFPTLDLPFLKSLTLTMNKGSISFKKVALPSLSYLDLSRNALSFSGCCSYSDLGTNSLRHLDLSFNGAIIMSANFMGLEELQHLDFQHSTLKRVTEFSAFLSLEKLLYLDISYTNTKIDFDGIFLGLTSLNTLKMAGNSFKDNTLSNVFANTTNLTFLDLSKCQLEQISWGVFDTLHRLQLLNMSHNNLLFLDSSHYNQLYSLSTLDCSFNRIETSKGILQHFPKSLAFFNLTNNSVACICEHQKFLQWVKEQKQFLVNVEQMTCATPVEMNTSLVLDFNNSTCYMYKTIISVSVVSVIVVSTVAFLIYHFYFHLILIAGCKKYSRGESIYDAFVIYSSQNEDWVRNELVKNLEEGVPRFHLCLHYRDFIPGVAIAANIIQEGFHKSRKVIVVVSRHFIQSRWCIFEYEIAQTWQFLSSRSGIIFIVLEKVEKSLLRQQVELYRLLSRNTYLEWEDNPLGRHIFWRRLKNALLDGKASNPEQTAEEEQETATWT
In short: (§1)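 Peritoneal macrophages from wild-type C57BL/6J mice, collected by PBS lavage and cultured in DMEM/10% FBS at 37 °C, 5% CO2. Seeded at 1 × 10^5 cells/well and treated 4 h with compound in DMSO (0.5% final) beside ultra-pure LPS and DMSO controls. Supernatant TNF-α measured by ELISA; mean of triplicates.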

| Activity | SMILES |
| --- | --- |
| inactive | CC(C)(C)NC(=O)[C@H](CCc1ccccc1)NC(=O)c1ccc(N)c(CCc2ccc(O)cc2)c1 |
| inactive | NC(=O)[C@H](CCc1ccccc1)NC(=O)c1ccc(N)c(CCc2ccc(O)cc2)c1 |
| Active | CC(C)[C@H](N)C(=O)OC(C)(C)C |
| inactive | CC(C)(C)OC(=O)[C@@H](N)Cc1ccccc1 |
| Active | CCC(C)(C)OC(=O)[C@H](CCc1ccccc1)NC(=O)c1ccc(N)c(CCc2ccc(O)cc2)c1 |
| inactive | CC(C)(C)OC(=O)[C@H](CCc1ccc(O)cc1)NC(=O)c1ccc(N)c(CCc2ccc(O)cc2)c1 |
| inactive | C#CCC(C)(C)OC(=O)[C@H](CCc1ccccc1)NC(=O)c1ccc(N)c(CCc2ccc(O)cc2)c1 |
| inactive | CC(C)(C)OC(=O)[C@H](CCc1ccccc1)NC(=O)c1ccc(N)c(Nc2ccc(O)cc2)c1 |
| Active | CC[C@H](N)C(=O)OC(C)(C)C |
| inactive | COc1ccc(CCc2cc(C(=O)N[C@@H](CCc3ccccc3)C(=O)OC(C)(C)C)ccc2N)cc1 |
| inactive | CC(C)(C)OC(=O)[C@H](CCCc1ccccc1)NC(=O)c1ccc(N)c(CCc2ccc(O)cc2)c1 |
| Active | CC(C)(C)OC(=O)[C@H](CCc1ccccc1)NC(=O)c1ccc(N)c(OCCc2cccc(O)c2)c1 |
| inactive | CCCCCCCCCNC(=O)[C@H](CCc1ccccc1)NC(=O)c1ccc(N)c(CCc2ccc(O)cc2)c1 |
| inactive | Nc1ccc(C(=O)N[C@@H](CCc2ccccc2)C(=O)O)cc1OCCc1ccc(O)cc1 |
| inactive | CC(C)(C)OC(=O)[C@H](CCc1ccccc1)NC(=S)c1ccc(N)c(CCc2ccc(O)cc2)c1 |
| inactive | CC(C)(C)OC(=O)[C@H](CCc1ccccc1)NC(=O)c1ccc(N)c(C#Cc2ccc(O)cc2)c1 |
| inactive | CC(C)(C)COC(=O)[C@H](CCc1ccccc1)NC(=O)c1ccc(N)c(CCc2ccc(O)cc2)c1 |
| inactive | CC(C)(C)OC(=O)[C@H](CCc1ccccc1)NC(=O)c1cccc(CCc2ccc(O)cc2)c1 |
| inactive | CC(C)(C)OC(=O)[C@H](CCc1ccccc1)NC(=O)c1ccc(N)c(Cc2ccc(O)cc2)c1 |
| inactive | CC(C)(C)OC(=O)[C@H](CCc1ccccc1)NC(=O)c1ccc(N)c(OCCCCc2ccc(O)cc2)c1 |

| Activity | SMILES |
| --- | --- |
| Active | CC(C)C[C@H](N)C(=O)OC(C)(C)C |
| inactive | CC(C)(C)OC(=O)[C@H](CCc1ccccc1)NC(=O)c1cc(CCc2ccc(O)cc2)ccc1N |
| inactive | CC(C)(C)OC(=O)[C@H](CCc1ccc(Cl)cc1)NC(=O)c1ccc(N)c(CCc2ccc(O)cc2)c1 |
| Active | CC(C)(C)OC(=O)[C@H](CCc1ccccc1)NC(=O)c1cc(N)cc(CCc2ccc(O)cc2)c1 |
| inactive | CC(=O)Nc1ccc(C(=O)N[C@@H](CCc2ccccc2)C(=O)OC(C)(C)C)cc1CCc1ccc(O)cc1 |
| inactive | CCCCCCCNC(=O)[C@H](CCc1ccccc1)NC(=O)c1ccc(N)c(CCc2ccc(O)cc2)c1 |
| inactive | CC(C)(C)OC(=O)[C@H](CCc1ccc(N)cc1)NC(=O)c1ccc(N)c(CCc2ccc(O)cc2)c1 |
| inactive | CC(C)(C)OC(=O)[C@H](CCc1ccccc1)NC(=O)c1ccc([N+](=O)[O-])c(OCCc2ccc(O)cc2)c1 |
| Active | COc1ccc(C[C@H](N)C(=O)Nc2ccc(C(=O)N[C@@H](CCc3ccccc3)C(=O)O)cc2OCCc2ccc(O)cc2)cc1 |
| inactive | Nc1ccc(C(=O)N[C@@H](CCc2ccccc2)C(=O)OC23CC4CC(CC(C4)C2)C3)cc1CCc1ccc(O)cc1 |
| inactive | CC(C)(C)OC(=O)[C@H](CCCCc1ccccc1)NC(=O)c1ccc(N)c(CCc2ccc(O)cc2)c1 |
| Active | CC(C)(C)OC(=O)[C@H](CCc1ccccc1)NC(=O)c1ccc(N)c(CCCc2ccc(O)cc2)c1 |
| Active | Cc1ccc(CC[C@H](NC(=O)c2ccc(N)c(CCc3ccc(O)cc3)c2)C(=O)OC(C)(C)C)cc1 |
| inactive | CC(C)(C)OC(=O)[C@H](CCc1ccccc1)NC(=O)c1ccc(N)c(CCc2ccccc2)c1 |
| Active | CC(C)(C)OC(=O)[C@H](CCc1ccccc1)NC(=O)c1ccc(N)c(CCc2cccc(O)c2)c1 |
| inactive | CC(C)(C)OC(=O)[C@H](CCc1ccccc1)NC(=O)c1ccc(N)c(OCCCc2ccc(O)cc2)c1 |
| inactive | CN(C(=O)c1ccc(N)c(CCc2ccc(O)cc2)c1)[C@@H](CCc1ccccc1)C(=O)OC(C)(C)C |
| inactive | CN(C)c1ccc(C(=O)N[C@@H](CCc2ccccc2)C(=O)OC(C)(C)C)cc1CCc1ccc(O)cc1 |
| Active | CC(C)(C)OC(=O)[C@H](CCc1ccccc1)NC(=O)c1ccc(N)c(COc2ccc(O)cc2)c1 |
| Active | CCCCCCNC(=O)[C@H](CCc1ccccc1)NC(=O)c1ccc(N)c(CCc2ccc(O)cc2)c1 |

| Activity | SMILES |
| --- | --- |
| inactive | CC(C)(C)OC(=O)[C@H](CCc1ccccc1)NC(=O)c1ccc(N)c(Sc2ccc(O)cc2)c1 |
| Active | CC(C)(C)OC(=O)[C@H](CCC1CCCCC1)NC(=O)c1ccc(N)c(CCc2ccc(O)cc2)c1 |
| inactive | CC(C)(C)OC(=O)[C@H](CCc1ccccc1)NC(=O)c1ccc(N)c(OCCc2ccc(O)c(Cl)c2)c1 |
| inactive | CC(C)(C)OC(=O)[C@H](CCc1ccccc1)NC(=O)c1ccc(N)c(-c2ccc(O)cc2)c1 |
| inactive | CC(C)(C)OC(=O)[C@H](CCc1ccccc1)NC(=O)c1cccc(OCCc2ccc(O)cc2)c1 |
| Active | N[C@@H](Cc1ccccc1)C(=O)Nc1ccc(C(=O)N[C@@H](CCc2ccccc2)C(=O)O)cc1OCCc1ccc(O)cc1 |
| inactive | CNc1ccc(C(=O)N[C@@H](CCc2ccccc2)C(=O)OC(C)(C)C)cc1CCc1ccc(O)cc1 |
| inactive | CC(C)(C)OC(=O)[C@H](CCc1ccccc1)NCc1ccc(N)c(CCc2ccc(O)cc2)c1 |
| inactive | CC(C)(C)OC(=O)[C@H](CCc1ccccc1)NC(=O)c1ccc(N)c(CCc2ccccc2O)c1 |
| inactive | Nc1ccc(C(=O)N[C@@H](CCc2ccccc2)C(=O)O)cc1CCc1ccc(O)cc1 |
| Active | N[C@@H](Cc1ccc2ccccc2c1)C(=O)Nc1ccc(C(=O)N[C@@H](CCc2ccccc2)C(=O)O)cc1OCCc1ccc(O)cc1 |
| Active | CC(C)(C)OC(=O)[C@H](CCc1ccc(F)cc1)NC(=O)c1ccc(N)c(CCc2ccc(O)cc2)c1 |
| inactive | CC(C)(C)OC(=O)[C@H](CCc1ccccc1)NC(=O)c1ccc(N)c(OCCc2ccc(O)c(F)c2)c1 |
| inactive | CCCCCCCCCCNC(=O)[C@H](CCc1ccccc1)NC(=O)c1ccc(N)c(CCc2ccc(O)cc2)c1 |
| inactive | CSCC[C@H](N)C(=O)OC(C)(C)C |
| inactive | CCCCCCCCNC(=O)[C@H](CCc1ccccc1)NC(=O)c1ccc(N)c(CCc2ccc(O)cc2)c1 |
| inactive | CC(C)(C)OC(=O)[C@H](CCc1ccccc1)NC(=O)c1ccc(N)c(OCCc2ccccc2)c1 |
| inactive | CC(C)OC(=O)[C@H](CCc1ccccc1)NC(=O)c1ccc(N)c(CCc2ccc(O)cc2)c1 |

Each compound was assayed against T2, Toll-like receptor 4 (Mus musculus, UniProt Q9QUK6) (assay: Agonist activity at TLR4 in C57BL/6J mouse macrophages assessed as stimulation of TNFalpha release after 4 hrs by ELISA).
T2 sequence (Q9QUK6 whole entry): T1 sequence (whole entry)
In short: as §1

| EC50 [µM] | SMILES |
| --- | --- |
| 21.6 | Cc1ccc(CC[C@H](NC(=O)c2ccc(N)c(CCc3ccc(O)cc3)c2)C(=O)OC(C)(C)C)cc1 |
| 29.5 | CC(C)(C)OC(=O)[C@H](CCC1CCCCC1)NC(=O)c1ccc(N)c(CCc2ccc(O)cc2)c1 |

Source: ChEMBL document CHEMBL3817776, “Discovery and Structure-Activity Relationships of the Neoseptins: A New Class of Toll-like Receptor-4 (TLR4) Agonists” (J Med Chem, 2016)
